In ChEMBL document CHEMBL1123454, “New alpha-methylene gamma-lactone derivatives of substituted nucleic acid bases as potential anticancer agents” (1986):
≈ marks a conversion by molar mass, not a printed value.

Tests used:
[1] = system: Mus musculus; assay: Average survival days was measured by administrating the compound to Ehrlich ascites carcinoma (EAC) in swiss mice at 25 mg/kg dose; assay type: functional
Procedure, shortened: (§1)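 Swiss male mice (18–20 g) inoculated ip on day 0 with 1×10^6 EAC cells diluted in normal saline. Daily ip treatment began 24 h later for 7 days, compound homogenized in saline with 2% Tween-80, dose volume ≤0.01 mL/g; vehicle controls. Six mice per dose, one control group per six groups. Deaths counted daily; median survival times, T/C.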

[2] = system: Mus musculus; assay: Compound was tested in vivo for antitumor activity at 25 mg/kg dose; assay type: functional
Procedure, shortened: (§2)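 Swiss male mice (18–20 g) inoculated ip on day 0 with 1×10^6 Ehrlich ascites carcinoma cells in 0.2 mL saline. Starting 24 h later, ip dosing once daily for 7 days; compound homogenized in saline with 2% Tween-80, at most 0.01 mL/g. Controls received vehicle alone. Six mice per dose, one control group per six groups. Deaths counted daily; median survival times expressed as T/C.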

[3] = system: Mus musculus; assay: Compound was tested in vivo for antitumor activity at 12 mg/kg dose; assay type: functional; procedure, shortened: as §2
[4] = system: Mus musculus; assay: Average survival days was measured by administrating the compound to Ehrlich ascites carcinoma(EAC) in swiss mice at 12 mg/kg dose; assay type: functional; procedure, shortened: as §1
[5] = In vitro concentration required to reduce the growth rate of KB cells in culture by 50%; assay type: functional; settings: Homo sapiens, read-out: ED50 (the source's name)
Procedure, shortened: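 Cytotoxicity screened at the National Cancer Institute by its standard protocol against murine P-388 lymphocytic leukemia (PS) and human nasopharyngeal carcinoma KB cells in culture. ED50 (μg/mL) is the concentration that halves the growth rate relative to control cultures.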

[6] = system: PS; assay: In vitro concentration required to reduce the growth rate of PS cells in culture by 50%; settings: Mus musculus, read-out: ED50 (the source's name)
[7] = system: Mus musculus; assay: Average survival days was measured by administrating the compound to Ehrlich ascites carcinoma (EAC) in swiss mice at 12 mg/kg dose; assay type: functional; procedure, shortened: as §1

SMILES	Average survival days [1]	T/C [2]	T/C [3]	Average survival days [4]	EC50 [5]	EC50 [6]	Average survival days [7]
C=C1CC(CC)(CCn2cc(F)c(=O)[nH]c2=O)OC1=O (stereo not given)	19.5	126	148	23			
C=C1CC(CC)(CCn2cc(C)c(=O)[nH]c2=O)OC1=O (stereo not given)	25.5	170	163	24.5			
C=C1CC(CC)(CCn2cnc3c(S)ncnc32)OC1=O (stereo not given)	17.5	113	116	18			
C=C1CC(C)(Cn2cnc3c(Cl)ncnc32)OC1=O (stereo not given)	24	160	133	20	1.5 µg/mL (≈ 5.38 µM)	0.17 µg/mL (≈ 0.61 µM)	
C=C1CC(CC)(CCn2ccc(=O)[nH]c2=O)OC1=O (stereo not given)	19.5	126	129		2.8 µg/mL (≈ 10.6 µM)	0.35 µg/mL (≈ 1.32 µM)	20
C=C1CC(C)(Cn2cnc3c(S)ncnc32)OC1=O (stereo not given)	18.5	123	107	16	> 10 µg/mL	> 10 µg/mL	
C=C1CC(C)(Cn2cnc3c(O)ncnc32)OC1=O (stereo not given)	16.5	110	107	16			
C=C1CC(CC)(CCn2cnc3c(Cl)ncnc32)OC1=O (stereo not given)	25	161	126	19.5	2.6 µg/mL (≈ 8.48 µM)	0.25 µg/mL (≈ 0.815 µM)	
C=C1CC(CC)(CCn2cc(F)c(=O)n(CCC3(CC)CC(=C)C(=O)O3)c2=O)OC1=O (stereo not given)	21	123	138	23.5			
C=C1CC(CC)(CCn2cnc3c(O)ncnc32)OC1=O (stereo not given)	17	109	113	17.5			
O=c1[nH]cc(F)c(=O)[nH]1 [FLUOROURACIL]	33	220					
